Results taken from ChEMBL document CHEMBL1156777, “Synthesis and antiprotozoal activity of cationic 1,4-diphenyl-1H-1,2,3-triazoles” (J Med Chem, 2010).

Columns and labels:
L6 = assay: Cytotoxicity against rat L6 cells after 70 hrs by alamar blue assay; format: cell-based; details: L6, 70 h
Outline: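 Cells were exposed to serial dilutions for 70 h at 37 °C, 5% CO₂, then given resazurin for 2–3 h. IC50 came from sigmoidal curves; two independent runs in duplicate. Top concentration was 90 μg/mL, converted to μM by molecular weight.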

[1] = tested on: Trypanosoma brucei rhodesiense; assay: Antitrypanosomal activity against Trypanosoma brucei rhodesiense STIB900 after 70 hrs by alamar blue assay; format: functional, organism-based; details: STIB900, 70 h
[2] = Selectivity index, ratio of IC50 for rat L6 cells to IC50 for Plasmodium falciparum K1; format: toxicity, cell-based; details: read-out: Ratio IC50
Outline: (§1)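 Each index is L6 IC50 divided by parasite IC50. L6 values are from the 70 h resazurin assay. T. b. rhodesiense STIB900 values are from the 70 h resazurin assay. P. falciparum K1 values are from erythrocytic-stage [³H]-hypoxanthine incorporation: 48 h drug exposure, then 24 h with label. L. donovani values are from the 72 h axenic amastigote CellTiter assay.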

[3] = Selectivity index, ratio of IC50 for rat L6 cells to IC50 for Trypanosoma brucei rhodesiense STIB900; format: toxicity, cell-based; details: read-out: Ratio IC50; outline: as §1
Plasmodium falciparum = assay: Antiplasmodial activity against chloroquine-resistant Plasmodium falciparum K1 infected in human erythrocytes after 48 hrs assessed as [3H]hypoxanthine incorporation by liquid scintillation counting; format: functional, organism-based
Leishmania donovani = assay: Antileishmanial activity against Leishmania donovani MHOM/SD/62/1S-CL2D; format: functional, organism-based
Outline: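 Axenic amastigotes (MHOM/SD/62/1S-CL2_D) adapted from promastigotes and grown in amastigote medium at 37 °C. 6 × 10⁴ parasites per well were exposed to 2-fold serial dilutions for 72 h at 37 °C in humidified 5% CO₂. Growth was read with tetrazolium CellTiter reagent as absorbance at 490 nm. IC50 came from a four-parameter dose–response fit; duplicate determinations were averaged.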

[4] = Selectivity index, ratio of IC50 for rat L6 cells to IC50 for Leishmania donovani MHOM/SD/62/1S-CL2D; format: toxicity, cell-based; details: read-out: Ratio IC50; outline: as §1
[5] = tested on: Trypanosoma brucei rhodesiense; assay: Antitrypanosomal activity against Trypanosoma brucei rhodesiense STIB900 infected in NMRI mouse assessed as mean parasitemia relaps day at 5 mg/kg, ip; format: functional; details: route intraperitoneal
Outline: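 Female NMRI mice infected ip with 2 × 10⁴ STIB900 bloodstream forms. Groups of four dosed ip daily on days 3–6 postinfection; compounds in DMSO diluted with water to 10% final DMSO. Untreated infected controls. Tail-blood parasitaemia checked on days 7 and 10, twice weekly to day 30, then weekly to day 60. Relapse day recorded for mean relapse day; cure means parasite-free survival to day 60.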

SMILES	IC50 (L6) [µM]	IC50 [1] [µM]	selectivity ratio [2]	selectivity ratio [3]	IC50 (Plasmodium falciparum) [µM]	IC50 (Leishmania donovani) [µM]	selectivity ratio [4]	Activity [5] [days]
COc1cc(C(=N)NC(C)C)ccc1-n1cc(-c2ccc(C(=N)NC(C)C)cc2)nn1	> 164	0.328	> 8630	> 500	0.019	> 100	–	–
COc1ccc(C(=N)N)cc1-c1cn(-c2cccc(C(=N)N)c2)nn1	> 200	1.65	> 8330	> 121	0.024	> 100	–	–
COc1cc(C2=NCCN2)ccc1-c1cn(-c2cccc(C3=NCCN3)c2)nn1	> 172	4.02	> 2690	> 43	0.064	> 100	–	–
N=C(N)c1ccc(-c2cn(-c3cc(C(=N)N)ccc3O)nn2)cc1	> 203	6.64	> 165	> 31	1.23	> 100	–	–
Oc1cc(C2=NCCN2)ccc1-c1cn(-c2cccc(C3=NCCN3)c2)nn1	> 183	0.606	> 11400	> 302	0.016	> 100	–	–
COc1ccc(C(=N)NC(C)C)cc1-c1cn(-c2cccc(C(=N)NC(C)C)c2)nn1	> 176	1.25	> 1660	> 141	0.106	> 100	–	–
CC(C)NC(=N)c1cccc(-n2cc(-c3cc(C(=N)NC(C)C)ccc3O)nn2)c1	> 170	10.9	> 742	> 16	0.229	> 100	–	–
COc1cc(C(=N)NC(C)C)ccc1-c1cn(-c2ccc(C(=N)NC(C)C)cc2)nn1	> 166	0.201	> 12800	> 826	0.013	> 100	–	–
COc1cc(C(=N)NC(C)C)ccc1-n1cc(-c2cccc(C(=N)NC(C)C)c2)nn1	> 159	1.96	> 2890	> 81	0.055	> 100	–	–
COc1ccc(C(=N)NC(C)C)cc1-n1cc(-c2cccc(C(=N)NC(C)C)c2)nn1	131	10.1	1050	13	0.125	> 100	–	–
c1cc(C2=NCCN2)cc(-c2cn(-c3ccc(C4=NCCN4)cc3)nn2)c1	127	0.2	1510	635	0.084	> 100	–	–
CC(C)NC(=N)c1cccc(-c2cn(-c3cc(C(=N)NC(C)C)ccc3O)nn2)c1	> 167	13.9	> 226	> 12	0.739	> 100	–	–
N=C(N)c1ccc(-c2cn(-c3ccc(C(=N)N)cc3O)nn2)cc1	> 216	0.501	> 1270	> 431	0.17	> 100	–	–
COc1ccc(C2=NCCN2)cc1-n1cc(-c2cccc(C3=NCCN3)c2)nn1	> 172	7.83	> 5730	> 22	0.03	> 100	–	–
Oc1ccc(C2=NCCN2)cc1-n1cc(-c2ccc(C3=NCCN3)cc2)nn1	> 175	19.6	> 198	> 9	0.885	> 100	–	–
COc1ccc(C(=N)NC(C)C)cc1-n1cc(-c2ccc(C(=N)NC(C)C)cc2)nn1	> 173	0.447	> 887	> 387	0.195	> 100	–	–
c1cc(C2=NCCN2)cc(-n2cc(-c3ccc(C4=NCCN4)cc3)nn2)c1	133	0.461	1400	289	0.095	> 100	–	–
CC(C)NC(=N)c1ccc(-c2cn(-c3cc(C(=N)NC(C)C)ccc3O)nn2)cc1	> 170	15.1	> 32	> 11	5.27	> 100	–	–

SMILES	IC50 (L6) [µM]	IC50 [1] [µM]	selectivity ratio [2]	selectivity ratio [3]	IC50 (Plasmodium falciparum) [µM]	IC50 (Leishmania donovani) [µM]	selectivity ratio [4]	Activity [5] [days]
COc1ccc(C2=NCCN2)cc1-n1cc(-c2ccc(C3=NCCN3)cc2)nn1	> 170	0.162	> 7730	> 1050	0.022	> 100	–	–
CC(C)NC(=N)c1ccc(-n2cc(-c3cccc(C(=N)NC(C)C)c3)nn2)cc1	> 190	0.539	> 5000	> 353	0.038	> 100	–	–
Oc1cc(C2=NCCN2)ccc1-n1cc(-c2ccc(C3=NCCN3)cc2)nn1	> 198	0.998	> 4830	> 198	0.041	> 100	–	–
CC(C)NC(=N)c1cccc(-c2cn(-c3cccc(C(=N)NC(C)C)c3)nn2)c1	> 184	14.8	> 1560	> 12	0.118	> 100	–	–
CC(C)NC(=N)c1ccc(-c2cn(-c3cccc(C(=N)NC(C)C)c3)nn2)cc1	193	0.462	4490	418	0.043	58	3	–
Oc1cc(C2=NCCN2)ccc1-n1cc(-c2cccc(C3=NCCN3)c2)nn1	> 187	11.1	> 1180	> 17	0.159	> 100	–	–
N=C(N)c1cccc(-c2cn(-c3cc(C(=N)N)ccc3O)nn2)c1	> 209	49.6	> 23	> 4	8.93	> 100	–	–
Oc1ccc(C2=NCCN2)cc1-n1cc(-c2cccc(C3=NCCN3)c2)nn1	> 174	102	> 535	> 2	0.325	> 100	–	–
COc1cc(C(=N)NC(C)C)ccc1-c1cn(-c2cccc(C(=N)NC(C)C)c2)nn1	> 170	0.703	> 5000	> 242	0.034	32	> 5	–
CC(C)NC(=N)c1cccc(-n2cc(-c3ccc(C(=N)NC(C)C)cc3O)nn2)c1.Cl.Cl	> 175	0.077	> 3570	> 2270	0.049	> 100	–	18
COc1cc(C2=NCCN2)ccc1-n1cc(-c2ccc(C3=NCCN3)cc2)nn1	> 176	0.675	> 10400	> 261	0.017	> 100	–	–
c1cc(C2=NCCN2)cc(-c2cn(-c3cccc(C4=NCCN4)c3)nn2)c1	> 197	14.1	> 540	> 14	0.365	> 100	–	–
Oc1ccc(C2=NCCN2)cc1-c1cn(-c2cccc(C3=NCCN3)c2)nn1	> 183	11.7	> 3520	> 16	0.052	> 100	–	–
COc1cc(C2=NCCN2)ccc1-n1cc(-c2cccc(C3=NCCN3)c2)nn1	> 173	1.87	> 2980	> 93	0.058	> 100	–	–
CC(C)NC(=N)c1cccc(-c2cn(-c3ccc(C(=N)NC(C)C)cc3O)nn2)c1	> 187	18.7	> 157	> 10	1.19	> 100	–	–
CC(C)NC(=N)c1ccc(-c2cn(-c3ccc(C(=N)NC(C)C)cc3O)nn2)cc1	> 178	1.38	> 223	> 129	0.8	> 100	–	–
COc1cc(C2=NCCN2)ccc1-c1cn(-c2ccc(C3=NCCN3)cc2)nn1	142	0.116	12900	1220	0.011	> 100	–	–
COc1ccc(C(=N)NC(C)C)cc1-c1cn(-c2ccc(C(=N)NC(C)C)cc2)nn1	> 177	0.077	> 6810	> 2300	0.026	> 100	–	–
